The results in this text go back to PubChem BioAssay.

Activity calls are given as the source filed them.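 How the source made its calls, unless noted: active means inhibition at or above 50% at 10 µM; inactive means inhibition below 50%.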

A short description of test [1]: inhibitors of TNFa-induced NFkB p65 translocation, primary screen, imaging, HUVEC, MLSMR starter and 10KST1 sets (AID 438;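 active means inhibition above 20% together with a positive visual image hit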;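 further: compound added about 3h40 before a 20 min TNFalpha stimulation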;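 on inhibition: signal is the nuclear over cytoplasmic p65 intensity ratio per well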). The settings on record: HUVEC TNFa-induced p65 nuclear translocation; cell count: measured here: nuclei count (cytotoxicity indicator), at 2.08 µM; inhibition: at 2 µM, stronger effect = higher value, 0% TNFa-plus-vehicle, 100% no-TNFa wells.
Test [2] in a line: inhibitors of mutant huntingtin aggregation, primary screen, imaging, exon1htt(103Q)mCFP cells, high-content imaging (AID 483;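 active means visual image review flags a hit and inhibition of aggregation exceeds 20%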;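 further: compound exposure lasted 3 days before fixation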;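 on nuclei count: percent of the per-plate median nuclei count of sample wells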). The settings on record: exon1htt(103Q)mCFP cell line, aggregate imaging, at 2 µM; inhibition of aggregation: stronger effect = higher value; nuclei count: measured here: cell count, toxicity.
The nature of test [3]: inhibitors of E-selectin induction by TNFa, primary screen, imaging, HUVEC, immunofluorescence, MLSMR starter and 10KST1 sets (AID 487;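 active means visually confirmed hit in the image check and inhibition above 20%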;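 on inhibition: signal is fraction of cell area covered by stained E-selectin grains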;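 on nuclei count: 100% = median nuclei count of all wells on the same plate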). Conditions: HUVEC TNFalpha-induced E-selectin immunofluorescence imaging, at 2 µM; inhibition: stronger effect = higher value; nuclei count: measured here: cell number, toxicity.
For test [4], the target named is Voltage-gated potassium channel subunit beta-2 (Rattus norvegicus) (UniProt P62483). Put plainly: KvBeta enzyme negative modulators, primary screen, biochemical, NADPH fluorescence (AID 622;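 active means fluorescence slope higher than the sample average by over 3 SD, cut at about -0.22 in these data, passing the limit was not always enough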;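 further: slope of raw intensity against log time taken from 70 to 1610 s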). Conditions: recombinant KvBeta, 4-cyanobenzaldehyde reduction, at 10 µM, stronger effect = higher value.
Voltage-gated potassium channel subunit beta-2 (Rattus norvegicus), sequence (P62483 whole entry, looked up): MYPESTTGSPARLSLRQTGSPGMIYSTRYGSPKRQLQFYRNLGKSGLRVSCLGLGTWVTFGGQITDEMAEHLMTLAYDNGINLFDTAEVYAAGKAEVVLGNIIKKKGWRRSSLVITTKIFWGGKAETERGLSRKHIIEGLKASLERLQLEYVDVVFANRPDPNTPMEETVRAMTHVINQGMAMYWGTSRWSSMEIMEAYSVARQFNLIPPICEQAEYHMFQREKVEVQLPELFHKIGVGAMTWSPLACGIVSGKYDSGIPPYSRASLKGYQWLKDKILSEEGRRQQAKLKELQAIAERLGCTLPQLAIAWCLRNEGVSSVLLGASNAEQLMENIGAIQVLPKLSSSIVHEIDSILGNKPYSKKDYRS
For test [5] the target is unchanged. The experiment in a line: KvBeta positive modulators, primary screen, biochemical, NADPH fluorescence (AID 623;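 active means NADPH fluorescence slope more negative than the mean of all samples by about 3 SD, 99.7% confidence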;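 further: fluorescence intensity change per second fitted from 20 to 320 s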). Conditions: Recombinant KvBeta, NADPH fluorescence decrease slope, 10 min; at 10 µM; stronger effect = lower value.
Test [6] has as its target Muscarinic acetylcholine receptor M4 (Homo sapiens) (UniProt P08173). The experiment in a line: compounds altering M4/GIRK thallium flux, either direction, primary screen, M4 allosteric agonist project, cell-based, HEK293 M4/GIRK, BTC-AM (AID 625;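 active means fluorescence slope after compound addition differing from the mean of all tested samples at 99.7% confidence, mostly higher but some lower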;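 further: thallium influx through GIRK channels coupled to M4 in HEK293 cells with BTC-AM dye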). Conditions: at 10 µM, actives lie on both sides. The method in brief:
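Material – HEK293 cells with M4 receptor and GIRK channels · Buffer or medium – pH 7.3 thallium assay buffer · Doses – one dose, 10 µM final · Timing – cells overnight at 37 °C, BTC-AM loading 1 h, reads 2 min total · Measured by – kinetic fluorescence with BTC-AM dye · Controls – carbachol and DMSO controls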

Test [7] is described as follows: inhibitors of Sendai virus-induced IRF3 signaling, primary screen, TLR/RLR signaling modifier project, cell-based, Sendai virus stimulus, luciferase, 10K MLSCN set (AID 602276).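 Further: firefly luciferase from ISG56 promoter only with Renilla not read in this screen; 0% = Sendai virus plus DMSO and 100% = medium plus DMSO without virus.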 Conditions: HEK293 RL24 IRF3 luciferase reporter, at 10 µM, stronger effect = higher value.
A short description of test [8]: inhibitors of poly I:C-induced TLR3 signaling, primary screen, cell-based, poly I:C stimulus, luciferase, 10K MLSCN set (AID 602277;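 active means inhibition of the reporter signal at or above 50%; inactive means inhibition below 50%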). The settings on record: HEK293-TLR3 RL24 IRF3 luciferase reporter, at 10 µM, stronger effect = higher value. On the technique in general: In a reporter assay the amount or activity of a reporter protein is the signal.

Muscarinic acetylcholine receptor M4 (Homo sapiens), sequence (P08173 whole entry, looked up): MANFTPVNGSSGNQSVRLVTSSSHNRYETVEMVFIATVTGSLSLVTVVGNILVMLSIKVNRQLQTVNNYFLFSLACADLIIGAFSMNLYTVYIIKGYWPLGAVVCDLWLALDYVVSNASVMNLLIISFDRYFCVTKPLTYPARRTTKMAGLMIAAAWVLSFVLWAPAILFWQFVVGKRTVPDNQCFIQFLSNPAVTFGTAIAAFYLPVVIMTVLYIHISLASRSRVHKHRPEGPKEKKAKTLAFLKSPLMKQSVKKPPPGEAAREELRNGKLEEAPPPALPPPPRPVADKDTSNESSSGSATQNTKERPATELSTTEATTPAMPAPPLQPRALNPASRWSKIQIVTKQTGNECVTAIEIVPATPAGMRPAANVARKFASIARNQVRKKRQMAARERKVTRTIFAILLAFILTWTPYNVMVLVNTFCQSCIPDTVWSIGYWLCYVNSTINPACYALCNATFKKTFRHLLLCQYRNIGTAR

For `Cc1ccc(NCc2nnc(SCC(=O)NCc3ccco3)n2CC2CCCO2)cc1Cl` (centres undefined), the cell count in test [1] is 331. The inhibition (usually the change of the read-out against control, counted positive when it falls) in test [1] was -11.8% (inactive); in test [3], 4.6% (inactive); in test [7] it was -1.38% (inactive); in test [8] it was -3.61% (inactive). In addition, the inhibition of aggregation in test [2] was 13.3% (inactive). Also, the nuclei count in test [2] stood at 80.1%; in test [3] it was 106%. The fluorescence slope in test [4] is -0.505 (inactive); in test [6], 0.00472 (inactive). Further, in test [5], the NADPH fluorescence slope was 2.3e-05 (inactive).

`O=C1CC(N2CCC(C(=O)N3CCCCC3)CC2)C(=O)N1` (centres undefined): the cell count in test [1] came out at 349. Further, the inhibition was 4% (inactive) in test [1], -37.4% (inactive) in test [3], 19.9% (inactive) in test [7] and 16.2% (inactive) in test [8]. For the same molecule, the inhibition of aggregation in test [2] is 10.7% (inactive). In addition, the values for the nuclei count in test [2] and in test [3] were 115% and 148%, respectively. Further, the figures for the fluorescence slope in test [4] and in test [6] were -0.554 (inactive) and 0.00558 (inactive), respectively. Moreover, in test [5], the NADPH fluorescence slope is -3.8e-05 (inactive).

As to `COc1ccc(N2C(=O)CC(NC3CC3)C2=O)cc1` (centres undefined), the cell count in test [1] turned out to be 416. The inhibition in test [1] was 9.4% (inactive); in test [3], 7.7% (inactive); in test [7] it was 16.4% (inactive); in test [8] it was 24% (inactive). Besides, in test [2], the inhibition of aggregation is 0.9% (inactive). In addition, the nuclei count in test [2] amounted to 108%; in test [3], 110%. In addition, the fluorescence slope in test [4] is -0.577 (inactive); in test [6], 0.00561 (inactive). In addition, the NADPH fluorescence slope in test [5] was 1.5e-05 (inactive).

On to `COc1ccccc1C(=O)NCCc1nc2ccccc2n1C`, for which the cell count in test [1] came out at 564. Moreover, the inhibition in test [1] is -11.3% (inactive); in test [3], 15.5% (inactive); in test [7] it was -9.79% (inactive); in test [8], -4.78% (inactive). The inhibition of aggregation in test [2] is -5.2% (inactive). Also, the nuclei count in test [2] is 113%; in test [3], 101%. In addition, the fluorescence slope is -0.294 (inactive) in test [4] and 0.00691 (inactive) in test [6]. For the same molecule, the NADPH fluorescence slope in test [5] is -2.3e-05 (inactive).

Consider `O=C(NC1CCCC1)c1c[nH]c2ccc(F)cc2c1=O`, for which, in test [1], the cell count worked out at 442. The inhibition is -4% (inactive) in test [1], -16% (inactive) in test [3], -2.78% (inactive) in test [7] and -20.3% (inactive) in test [8]. Moreover, in test [2], the inhibition of aggregation is -14.3% (inactive). Moreover, the nuclei count in test [2] is 118%; in test [3], 104%. For the same molecule, the values for the fluorescence slope in test [4] and in test [6] were -0.266 (inactive) and 0.00803 (inactive), respectively. Further, the NADPH fluorescence slope in test [5] is -1.4e-05 (inactive).

As to `O=C(NCc1ccco1)Nc1ccc2nsnc2c1`, the cell count in test [1] was determined as 683. Besides, the inhibition is -6.1% (inactive) in test [1], -138% (inactive) in test [3], -31.4% (inactive) in test [7] and -83.7% (inactive) in test [8]. Further, the inhibition of aggregation in test [2] was -22.1% (inactive). For the same molecule, the figures for the nuclei count in test [2] and in test [3] were 113% and 119%, respectively. The fluorescence slope is -0.445 (inactive) in test [4] and 0.00612 (inactive) in test [6]. The NADPH fluorescence slope in test [5] is -2.6e-05 (inactive).

For `CN1C(=O)C2(NCCc3c2[nH]c2ccccc32)c2ccccc21` (centres undefined), the cell count in test [1] is 583. The inhibition in test [1] is 0.7% (inactive); in test [3], -4.8% (inactive); in test [7] it was 20% (inactive); in test [8], 34.7% (inactive). In addition, in test [2], the inhibition of aggregation was -4.1% (inactive). In addition, the nuclei count in test [2] is 99.3%; in test [3], 90.7%. Besides, the fluorescence slope in test [4] was -0.482 (inactive); in test [6], 0.00214 (inactive). Also, in test [5], the NADPH fluorescence slope is -0.000314 (inactive).

As to `Nc1nonc1NC(=O)CSc1nc2ccccc2s1`, the cell count in test [1] is 519. Moreover, the inhibition was -8.4% (inactive) in test [1], -50.5% (inactive) in test [3], -7.11% (inactive) in test [7] and 15.4% (inactive) in test [8]. Also, the inhibition of aggregation in test [2] was 39.8% (active). For the same molecule, the nuclei count in test [2] turned out to be 61.2%; in test [3] it was 103%. Further, the fluorescence slope was -0.515 (inactive) in test [4] and 0.00565 (inactive) in test [6]. In addition, in test [5], the NADPH fluorescence slope is -0.000124 (inactive).

Consider `CCCCCCC(=O)c1c(C)[nH]c(C(=O)OCC)c1C`, for which the cell count in test [1] turned out to be 310. Moreover, the inhibition was -4.2% (inactive) in test [1], -54.5% (inactive) in test [3], -13.2% (inactive) in test [7] and -55.3% (inactive) in test [8]. Also, in test [2], the inhibition of aggregation was 14.4% (inactive). Further, the values for the nuclei count in test [2] and in test [3] were 59.6% and 102%, respectively. Besides, the values for the fluorescence slope in test [4] and in test [6] were -0.517 (inactive) and 0.00442 (inactive), respectively. For the same molecule, the NADPH fluorescence slope in test [5] was -2.8e-05 (inactive).

With `CCOc1ccc(C(=O)N2CCC(C(=O)c3ccc4c(c3)OCCO4)CC2)cc1`, in test [1], the cell count is 511. Further, the inhibition in test [1] was -4.3% (inactive); in test [3] it was -99.7% (inactive); in test [7] it was 10.8% (inactive); in test [8], 2.96% (inactive). Besides, the inhibition of aggregation in test [2] was 6% (inactive). The nuclei count in test [2] turned out to be 91.2%; in test [3], 116%. The fluorescence slope in test [4] is -0.511 (inactive); in test [6] it was 0.00391 (inactive). The NADPH fluorescence slope in test [5] was -0.000103 (inactive).

With `COc1cccc(C2=NOC(C(=O)Nc3ccc(C(C)=O)cc3)C2)c1` (centres undefined), in test [1], the cell count was determined as 808. For the same molecule, the inhibition in test [1] was -16.3% (inactive); in test [3], -49.8% (inactive); in test [7], -34.2% (inactive); in test [8] it was -61.5% (inactive). Moreover, in test [2], the inhibition of aggregation is -6.4% (inactive). In addition, the nuclei count in test [2] came out at 107%; in test [3], 80%. Moreover, the figures for the fluorescence slope in test [4] and in test [6] were -0.583 (inactive) and 0.00535 (inactive), respectively. In addition, the NADPH fluorescence slope in test [5] is 2.1e-05 (inactive).

In the case of `COc1cccc(N2CCN(Cc3nc(N)nc(Nc4ccccc4OC)n3)CC2)c1`, in test [1], the cell count worked out at 495. The inhibition in test [1] was 2.9% (inactive); in test [3], 2.5% (inactive); in test [7] it was 19% (inactive); in test [8] it was 17.2% (inactive). The inhibition of aggregation in test [2] was -8.8% (inactive). Moreover, the nuclei count in test [2] is 97.2%; in test [3] it was 104%. For the same molecule, the fluorescence slope in test [4] was -0.562 (inactive); in test [6], 0.00593 (inactive). For the same molecule, the NADPH fluorescence slope in test [5] is -3.3e-05 (inactive).

As to `CN(C)c1ccc(CNC2CC(C)(C)NC(C)(C)C2)cc1`, the cell count in test [1] was found to be 334. Further, the inhibition was 2.4% (inactive) in test [1], 20.8% (inactive) in test [3], -0.582% (inactive) in test [7] and 16.7% (inactive) in test [8]. Moreover, in test [2], the inhibition of aggregation was -12.5% (inactive). In addition, the nuclei count in test [2] came to 106%; in test [3], 91.1%. Besides, the fluorescence slope was -0.584 (inactive) in test [4] and 0.00412 (inactive) in test [6]. Moreover, the NADPH fluorescence slope in test [5] was -4.8e-05 (inactive).

Regarding `OCCN1CCN(CC(O)COc2ccc3ccccc3c2)CC1` (centres undefined), the cell count in test [1] worked out at 581. Further, the inhibition in test [1] is -10.8% (inactive); in test [3] it was -51.6% (inactive); in test [7] it was 11.6% (inactive); in test [8], 15.2% (inactive). Further, the inhibition of aggregation in test [2] is 0.6% (inactive). The nuclei count is 101% in test [2] and 106% in test [3]. Also, the values for the fluorescence slope in test [4] and in test [6] were -0.414 (inactive) and 0.00595 (inactive), respectively. In addition, the NADPH fluorescence slope in test [5] is -7.3e-05 (inactive).
